Experimental data from different studies.
Lines come from different studies, so protocols differ.
Effect on: cell growth or viability

Cc1n[nH]c2ccc3nc(-c4ccc(C(=O)NCCN(C)C)cc4)c4c(c3c12)CCCC4
GI50 (EOL1; 72 h): 0.037 µM

COc1cc(C=NNC(=O)c2nc3ccccc3s2)ccc1O
cell death (PC-3; MTT; 100 µM; 48 h): 29.4%

CCCCCCCCCCCCCCCCCCOc1cccc(CC(=O)OCC[N+](CC)(CC)CC)c1
inhibition (NCI-H522; SRB; 10 µM): 61.5%

Oc1cccc(-c2nc(N3CCOCC3)c3oc4ncccc4c3n2)c1
inhibition (A549; CCK-8; 1 µM): 20.4%

CN(C)CCNC(=O)c1ccc(-c2nc3ccc4[nH]ncc4c3c3c2CCCCC3)cc1
GI50 (EOL1; 72 h): 0.143 µM

CCCCCCCCCCCCCCCCCCOc1ccccc1CC(=O)OCC[N+]1(C)CCOCC1
inhibition (NCI-H522; SRB; 10 µM): 60.1%

CN(C)CCNC(=O)c1ccc(-c2nc3ccc4[nH]ncc4c3c3c2CCCCC3)c(F)c1
GI50 (EOL1; 72 h): 0.052 µM

CCCCCCCCCCCCCCCCCCOc1ccccc1CC(=O)OCC[N+](C)(C)C
inhibition (NCI-H522; SRB; 10 µM): 97.8%

Cc1n[nH]c2ccc3nc(-c4ccc(C(=O)NCCN(C)C)cc4)c4c(c3c12)CCCCC4
GI50 (EOL1; 72 h): 0.107 µM

CCC/C(=C\C1=C(OC)C(=O)c2ccccc2C1=O)C(=O)N(CC)CC
GI50 (HUVEC; resazurin; 48 h): 2.7 µM

O=C(NN=Cc1ccc(O)cc1)c1nc2ccccc2s1
cell death (PC-3; MTT; 100 µM; 48 h): 39.6%

CCCCCCCCCCCCCCCCCCOc1cccc(CC(=O)OCC[N+]2(C)CCOCC2)c1
inhibition (NCI-H522; SRB; 10 µM): 16.9%

COc1ccc2/c(=N/c3ccccc3NC(=O)CN)cc(-c3ccc4c(c3)OCCO4)oc2c1
inhibition (A549; CCK-8; 1 µM): 0.19%

CCCCCCCCCCCCCCCCCCOc1ccccc1CC(=O)OCC[N+](CC)(CC)CC
inhibition (NCI-H522; SRB; 10 µM): 89.5%

Cc1nc(Nc2ncc(C(=O)Nc3c(C)cccc3Cl)s2)cc(N2CC[C@H](O)C2)n1
inhibition (MEG-01; ATP luminescence; 10 µM; 72 h): 93%

COc1ccc(C=NNC(=O)c2nc3ccccc3s2)cc1O
cell death (PC-3; MTT; 100 µM; 48 h): 25.1%

COCCC(=O)Nc1ccccc1/N=c1\cc(-c2ccc3c(c2)OCO3)oc2ccccc12
inhibition (A549; CCK-8; 1 µM): 4.66%

CCc1nc(C(N)=O)c(Nc2ccc(N3CCC(N4CCN(C)CC4)CC3)c(OC)c2)nc1NC1CCOCC1
GI50 (EOL1; 72 h): 0.07 µM

Cc1nc(NC(=O)N2CCC[C@H]2C(N)=O)sc1-c1ccnc(C(C)(C)C(F)(F)F)c1
EC50 (NCI-H1048; ATP luminescence; 5 days): 0.611 µM

NCCC(=O)Nc1cccc(/N=c2\cc(-c3ccc4c(c3)OCO4)oc3ccccc23)c1
inhibition (A549; CCK-8; 1 µM): -1.71%

CCCCCCCCCCCCCCCCCCOc1cccc(CC(=O)OCC[N+]2(C)CCCC2)c1
inhibition (NCI-H522; SRB; 10 µM): 36.6%

NCCC(=O)Nc1ccccc1/N=c1\cc(-c2ccc3nc(N)oc3c2)oc2ccccc12
inhibition (A549; CCK-8; 1 µM): 18.6%

CCCCCCCCCCCCCCCCCCOCC(COP(=O)([O-])OCC[N+](C)(C)C)OC (stereo not shown)
inhibition (NCI-H522; SRB; 10 µM): 27%

CS(=O)(=O)NCCC(=O)Nc1ccccc1/N=c1\cc(-c2ccc3nc(N)oc3c2)oc2ccccc12
inhibition (A549; CCK-8; 1 µM): -5.4%

C=C(NC(=O)C(=C)NC(=O)c1csc(C2=N[C@@H]3c4csc(n4)[C@H]4NC(=O)c5csc(n5)[C@H]([C@](C)(O)[C@@H](C)O)NC(=O)[C@H]5CSC(=N5)/C(=C/C)NC(=O)[C@H]([C@@H](C)O)NC(=O)c5csc(n5)[C@]3(CC2)NC(=O)[C@H](C)NC(=O)C(=C)NC(=O)[C@H](C)NC(=O)[C@H]([C@@H](C)CC)N[C@@H]2C=Cc3c([C@H](C)O)cc(nc3[C@H]2O)C(=O)O[C@@H]4C)n1)C(N)=O
EC50 (U-251): 0.9 µM
